Results on three molecules are retold here after ChEMBL document CHEMBL5653631, “A Potent and Selective ULK1 Inhibitor Suppresses Autophagy and Sensitizes Cancer Cells to Nutrient Stress” (iScience, 2018).

As usually defined, the inhibition is the relative decrease from the control value, in per cent.

For test [1], the target named is Ephrin type-A receptor 5 (Homo sapiens) (UniProt P54756). Put plainly: Inhibition of human recombinant EphA5 at 40 nM related to control ULK1.
Test [2] deals with Casein kinase I isoform gamma-1 (Homo sapiens) (UniProt Q9HCP0). Briefly: Inhibition of human recombinant CK1g1 at 500 nM in presence of ATP by radiometric assay relative to control.
Test [3] deals with LIM domain kinase 1 (Homo sapiens) (UniProt P53667). Put plainly: Inhibition of human recombinant LIMK1 at 500 nM in presence of ATP by radiometric assay relative to control.
Test [4] deals with T1, Serine/threonine-protein kinase Nek11 (Homo sapiens) (UniProt Q8NG66).
T1 sequence (whole entry): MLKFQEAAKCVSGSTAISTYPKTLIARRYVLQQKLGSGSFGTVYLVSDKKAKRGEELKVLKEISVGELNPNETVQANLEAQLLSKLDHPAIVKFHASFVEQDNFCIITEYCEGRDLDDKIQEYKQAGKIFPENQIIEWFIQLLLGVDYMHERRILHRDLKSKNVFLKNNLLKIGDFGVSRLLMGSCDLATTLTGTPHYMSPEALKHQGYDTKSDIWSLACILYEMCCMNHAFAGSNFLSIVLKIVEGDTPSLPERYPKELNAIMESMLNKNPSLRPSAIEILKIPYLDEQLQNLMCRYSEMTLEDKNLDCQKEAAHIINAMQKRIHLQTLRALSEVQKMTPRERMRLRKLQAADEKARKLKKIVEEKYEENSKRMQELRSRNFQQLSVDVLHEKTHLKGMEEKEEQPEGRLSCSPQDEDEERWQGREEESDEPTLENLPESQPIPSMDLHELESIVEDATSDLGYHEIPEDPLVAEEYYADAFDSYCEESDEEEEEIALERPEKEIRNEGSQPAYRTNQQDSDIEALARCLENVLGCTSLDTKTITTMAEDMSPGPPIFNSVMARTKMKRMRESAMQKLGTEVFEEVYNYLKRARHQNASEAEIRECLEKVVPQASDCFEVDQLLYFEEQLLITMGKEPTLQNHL
Put plainly: Inhibition of human recombinant NEK11 at 500 nM in presence of ATP by radiometric assay relative to control.

Test [5] has as its target Serine/threonine-protein kinase pim-3 (Homo sapiens) (UniProt Q86V86). Put plainly: Inhibition of human recombinant PIM3 at 500 nM in presence of ATP by radiometric assay relative to control.
The target of test [6] is Serine/threonine-protein kinase MARK2 (Homo sapiens) (UniProt Q7KZI7). Put plainly: Inhibition of human recombinant MARK2 at 500 nM related to control ULK1.
For test [7], the target named is Serine/threonine-protein kinase pim-3 (Homo sapiens) (UniProt Q86V86). Briefly: Inhibition of human recombinant PIM3 at 500 nM related to control ULK1.
Test [8] deals with T2, Serine/threonine-protein kinase TAO1 (Homo sapiens) (UniProt Q7L7X3).
T2 sequence (whole entry): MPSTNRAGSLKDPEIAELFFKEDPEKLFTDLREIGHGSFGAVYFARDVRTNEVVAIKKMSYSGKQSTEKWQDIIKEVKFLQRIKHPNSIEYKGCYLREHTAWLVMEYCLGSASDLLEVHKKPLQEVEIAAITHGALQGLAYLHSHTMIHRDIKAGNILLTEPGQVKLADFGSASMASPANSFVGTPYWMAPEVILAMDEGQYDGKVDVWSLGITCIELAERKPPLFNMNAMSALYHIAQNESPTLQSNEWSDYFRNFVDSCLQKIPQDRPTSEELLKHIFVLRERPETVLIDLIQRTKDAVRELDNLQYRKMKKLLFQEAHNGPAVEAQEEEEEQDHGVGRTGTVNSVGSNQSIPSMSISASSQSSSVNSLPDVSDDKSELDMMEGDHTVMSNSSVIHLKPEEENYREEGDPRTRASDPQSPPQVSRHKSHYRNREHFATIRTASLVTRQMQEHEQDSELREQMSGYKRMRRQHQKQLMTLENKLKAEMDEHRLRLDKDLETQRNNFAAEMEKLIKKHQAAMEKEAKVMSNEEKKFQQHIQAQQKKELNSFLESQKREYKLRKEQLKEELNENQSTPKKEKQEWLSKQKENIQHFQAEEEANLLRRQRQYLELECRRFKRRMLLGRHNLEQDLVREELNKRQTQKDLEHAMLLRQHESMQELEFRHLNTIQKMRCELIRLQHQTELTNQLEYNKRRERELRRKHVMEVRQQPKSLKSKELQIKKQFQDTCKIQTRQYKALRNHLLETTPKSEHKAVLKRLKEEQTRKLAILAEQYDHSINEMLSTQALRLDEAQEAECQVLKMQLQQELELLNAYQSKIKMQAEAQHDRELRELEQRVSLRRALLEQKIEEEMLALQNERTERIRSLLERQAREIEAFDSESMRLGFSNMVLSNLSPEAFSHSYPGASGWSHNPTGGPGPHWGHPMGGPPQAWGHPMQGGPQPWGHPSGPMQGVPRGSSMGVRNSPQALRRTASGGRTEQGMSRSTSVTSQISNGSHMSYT
Put plainly: Inhibition of human recombinant TAO1 at 500 nM related to control ULK1.

Test [9] deals with Activin receptor type-2A (Homo sapiens) (UniProt P27037). Briefly: Inhibition of human recombinant ACTR2 at 500 nM in presence of ATP by radiometric assay relative to control.
In test [10] the target is T3, Serine/threonine-protein kinase A-Raf (Homo sapiens) (UniProt P10398).
T3 sequence (whole entry): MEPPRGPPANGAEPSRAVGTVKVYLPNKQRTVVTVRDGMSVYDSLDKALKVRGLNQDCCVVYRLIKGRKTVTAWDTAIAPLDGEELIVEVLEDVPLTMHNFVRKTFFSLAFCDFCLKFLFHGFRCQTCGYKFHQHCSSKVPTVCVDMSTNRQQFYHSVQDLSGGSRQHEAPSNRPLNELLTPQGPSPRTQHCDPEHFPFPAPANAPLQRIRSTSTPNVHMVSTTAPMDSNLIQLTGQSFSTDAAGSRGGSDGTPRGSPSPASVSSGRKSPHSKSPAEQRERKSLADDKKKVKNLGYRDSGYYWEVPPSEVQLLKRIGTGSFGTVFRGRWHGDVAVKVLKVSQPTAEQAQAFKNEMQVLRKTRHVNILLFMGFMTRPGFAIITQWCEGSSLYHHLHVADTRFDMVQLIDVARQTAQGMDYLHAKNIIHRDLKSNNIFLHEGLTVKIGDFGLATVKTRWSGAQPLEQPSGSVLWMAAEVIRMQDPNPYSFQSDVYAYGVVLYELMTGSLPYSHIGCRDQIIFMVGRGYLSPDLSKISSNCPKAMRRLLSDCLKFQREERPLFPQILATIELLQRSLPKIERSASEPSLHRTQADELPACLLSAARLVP
Put plainly: Inhibition of human recombinant ARAF at 15 nM related to control ULK1. Put shortly:
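Panel of 327 recombinant human kinases, each assayed in vitro by radiometric activity assay in duplicate at a single inhibitor concentration per compound, chosen with reference to its ULK1 inhibition. Activity remaining was expressed as percent of vehicle control, and percent inhibition was calculated as 100 minus percent activity remaining.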

For the molecule `O=C(N[C@@H](C1CC1)C(F)(F)F)c1cc(-c2cnn3cc(-c4ccc(F)cc4)cnc23)cs1`, in test [1], the fold change (FC) came out at 0.
As for `CNC(=O)c1ccccc1Oc1nc(Nc2cc(OC)c(OC)c(OC)c2)ncc1Br`, the inhibition in test [2] is 0%; in [3], 2%; in test [4], 8%; in [5], 0%; in test [9] it was 3%. Moreover, the fold change (FC) in test [6] amounted to 0.68; in test [7], 0; in test [8] it was 0.08.
As to `CC(C)[C@H](NC(=O)c1cc(-c2cnn3cc(-c4ccc(OCCN5CCCCC5)cc4)cnc23)cs1)C(F)(F)F`, the fold change (FC) in test [10] was 0.07.
